Sampled rows, rich in hits. Any-hit rate of the full collection: about 1.6%.
GSTO1 inh – inhibitors of recombinant GSTO1, primary screen, counter-screen for RBBP9 inhibitor project, biochemical, fluorescence polarization | 300,000 tested, 1.1% active | activity-based probe fluorescence polarization | inhibition, % at 5.96 µM;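 active = inhibition above the campaign mean inhibition plus 3 SD, cut at about 35% in these data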;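 note: 0% = GSTO1-1 with DMSO and 100% = wells lacking GSTO1-1 enzyme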
GASC-1 inh – inhibitors of GASC-1 histone demethylase, primary screen, biochemical, fluorescence, DELFIA europium | Lysine-specific demethylase 4C (Homo sapiens), Q9H3R0 | GST-JMJD2C(1-420) H3K9me3 demethylation | inhibition, % at 2.35 µM | 330,000 tested, 0.069% active;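 active = more than half of a compound's replicate wells show inhibition beyond 50%, single wells judged on their own value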;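 note: signal counts dimethyl H3K9 product captured on neutravidin plate; 0% = median of DMSO wells and 100% = 0.3 times that DMSO median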
PAD4 inh – human PAD4 inhibitors, primary screen, biochemical, fluorescence polarization, 1536-well format; recombinant PAD4, RCA probe fluorescence polarization; Protein-arginine deiminase type-4 (Homo sapiens), Q9UM07; inhibition, % at 6.36 µM; 330,000 tested, 0.41% active;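 active = percent inhibition above a cutoff equal to the mean of all tested compounds plus 3 SD, cut at about 15% in these data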;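 note: 0% = PAD4 with RCA probe and DMSO and 100% = probe without PAD4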
SUMO HTRF inh – inhibitors of in vitro SUMOylation cascade, primary screen, biochemical, HTRF, uHTS. AID 2006, 2009. 290,000 tested, 0.36% active. inhibition, % at 35 µM. SUMO-conjugating enzyme UBC9 (Homo sapiens), P63279. HTRF SUMOylation assay, SAE1/SAE2 + UBC9; in the data active = inhibition above about 50%, passing the limit was not always enough
Target sequence (P63279 whole entry, looked up): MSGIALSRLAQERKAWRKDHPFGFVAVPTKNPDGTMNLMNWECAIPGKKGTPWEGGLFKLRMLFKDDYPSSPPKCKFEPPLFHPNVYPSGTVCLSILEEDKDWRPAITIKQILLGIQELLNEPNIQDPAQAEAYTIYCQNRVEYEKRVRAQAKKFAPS
TDP2 absorb – human TDP2 enzyme inhibitors, primary screen, biochemical, epi absorbance, recombinant enzyme; T5PNP hydrolysis, p-nitrophenol absorbance 415 nm; inhibition, % at 12.8 µM; 370,000 tested, 0.34% active;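 active = inhibition above the mean of all tested compounds plus 3 SD, set per campaign, cut at about 25% in these data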;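 note: 0% = DMSO with enzyme and 100% = buffer with substrate but no TDP2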
Target sequence (O95551 whole entry, looked up): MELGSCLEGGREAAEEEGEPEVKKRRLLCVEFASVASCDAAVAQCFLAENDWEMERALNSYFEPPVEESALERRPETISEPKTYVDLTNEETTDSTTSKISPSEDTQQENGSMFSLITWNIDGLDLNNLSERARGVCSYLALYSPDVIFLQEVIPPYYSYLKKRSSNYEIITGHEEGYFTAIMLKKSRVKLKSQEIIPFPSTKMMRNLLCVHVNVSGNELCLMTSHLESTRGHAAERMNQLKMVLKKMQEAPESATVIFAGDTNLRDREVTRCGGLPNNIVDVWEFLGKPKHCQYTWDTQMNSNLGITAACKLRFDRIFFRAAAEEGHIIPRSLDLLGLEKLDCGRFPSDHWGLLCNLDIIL
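Test system: Human TDP2 enzyme | Reagent: 5 mM T5PNP | Compound dosing: 12.8 µM single point, 1% DMSO | Incubation: Enzyme reaction with compound for 2 h at 37 °C | Technique: p-Nitrophenol epi absorbance | Read-out: % inhibition relative to enzyme-containing and enzyme-free wells | Benchmarks: High control without enzyme, low control DMSO plus TDP2 | Replicates: Singlicate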
Apaf1 inhib – inhibitors of human Apaf-1 apoptosome, primary screen, biochemical, DEVD-Rh110 fluorescence, uHTS. Apoptotic protease-activating factor 1 (Homo sapiens), O14727. reconstituted apoptosome caspase-3 activity. inhibition, % at 20 µM. 330,000 tested, 0.71% active. AID 489030, 2010; active = inhibition of at least 40% at 20 µM;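 note: plate controls were DMSO wells for no effect and DEVD-CHO caspase inhibitor wells for full effect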
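Assay system: Apoptosome proteins | Medium: pH 7.5 Hepes buffer with CHAPS, BSA, DTT | Also added: Cytochrome c and DEVD-Rh110 substrate | Times: 30 min plus 50 min, RT | Detection: Rhodamine 110 fluorescence at Ex 480/Em 540 nm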
TDP2 confirm – human TDP2 enzyme inhibitors, retest, confirmation, biochemical, epi absorbance, recombinant enzyme; 1,100 tested, 22% active; AID 743263, 2014; inhibition, % at 12.8 µM; absorbance read-out; shares compounds with TDP2 absorb; in the data active = inhibition above about 25%;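 note: 0% = vehicle with enzyme and 100% = no enzyme buffer only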
An asterisk follows results filed as active; ? = inconclusive; · = no result shown.

SMILES	GSTO1 inh	GASC-1 inh	PAD4 inh	SUMO HTRF inh	TDP2 absorb	Apaf1 inhib	TDP2 confirm
Cc1ccc(-n2nc(C)c3c2OC(N)=C(C#N)C3c2ccccc2F)cc1 (stereo not drawn)	17.5	-3.8	6.0	-1.6	25.9*	11.9	-2.5
CN1C(=O)c2cc(NC(=O)Nc3ccccc3)ccc2OC[C@H]2O[C@@H](CC(=O)NC3CCC3)CC[C@@H]21	·	·	·	·	5.8	·	·
Cc1occc1-c1nnc(SCC(N)=O)o1	4.6	12.1	-1.8	-6.0	-12.3	-21.4	·
CCN(CCC(=O)Nc1cc(OC)ccc1OC)Cc1ccccc1	·	·	·	·	2.2	·	·
CCCc1nc2c(=O)n(C)c(=O)nc-2n(C)n1	·	·	·	97.9*	95.2*	·	87.3*
Cc1ccc(C=Nc2ccccc2C(N)=O)o1	-2.5	-3.1	-4.3	-2.2	-3.8	-8.6	·
O=S1(=O)c2ccc(Br)cc2OC[C@@H](c2ccccc2)N1Cc1cn(Cc2ccccc2)nn1	·	·	·	·	-2.9	·	·
CCn1ccnc1CNC(=O)c1ccc(OC2CCN(C(=O)COC)CC2)cc1	5.7	-3.2	3.2	8.3	26.8*	2.0	-4.9
CN(c1ccc(C(=O)Nc2ccc(Cl)cn2)cc1)S(=O)(=O)c1ccccc1	8.7	-6.8	-6.5	0.7	-6.0	7.2	·
CCCCCC(=O)NC1CCCCN(Cc2ccc(Cl)cc2)C1=O (stereo not drawn)	·	·	·	·	5.5	·	·
CCNC(=O)N1C(CC(=O)OCC)C(=O)NC2CCCCC21 (stereo not drawn)	-6.8	9.4	0.3	12.8	3.6	-6.6	·
COc1cccc(CNC2CCC23CCC(C)CC3)c1 (stereo not drawn)	·	·	·	·	-3.3	·	·
O=C(CCC(=O)NC1CCCCC1)NCc1ccc(F)cc1	8.9	3.5	0.8	-5.2	48.4*	5.7	-1.1
Cc1nn(-c2ccccc2)c(Cl)c1C1C(C#N)=C(N)Oc2c1c(C)nn2-c1ccccc1 (stereo not drawn)	20.9	1.3	-14.1	26.8	27.1*	23.6	9.3
CCC(C)N1CCN(S(=O)(=O)c2ccc3ccccc3c2)CC1 (stereo not drawn)	-3.2	7.2	-1.5	-15.4	32.2*	6.7	6.4
CCOC(=O)c1cnc(SC)nc1N1CCCC1	14.7	14.6	-2.1	20.2	28.5*	9.5	-6.3
CCOc1ccc(CN2CCC(C(=O)N3CCN(c4ccccc4F)CC3)CC2)cc1OC	-7.8	1.8	-1.8	15.5	33.5*	-3.6	-0.1
COC(=O)[C@H](C)N(Cc1cn(Cc2ccccc2)nn1)S(=O)(=O)c1ccccc1Br	·	·	·	·	-15.4	·	·
CCCCN(C(C)=O)C1CC(=O)N(c2ccc(OCCC)cc2)C1=O (stereo not drawn)	5.6	3.7	-0.5	10.5	29.1*	-2.8	-4.6
Cc1nn(-c2ccccc2)c2c1C(c1c(C)[nH]c(C#N)c1C)C(C#N)=C(N)O2 (stereo not drawn)	22.7	?	4.1	74.7*	35.3*	-0.4	-1.7
O=C(CN1C(=O)CCSc2ccccc21)Nc1ccc(F)cc1F	·	·	·	·	4.7	·	·
CCn1c(SCC(=O)OC)nc2cc(S(=O)(=O)N3CCOCC3)ccc21	12.4	3.9	1.6	·	2.8	-0.8	·
CC(=O)NC1C(=O)N(CCN2CCOCC2)c2ccc(Br)cc21 (stereo not drawn)	-3.9	7.5	3.9	62.2*	44.1*	2.9	36.2*
C/C(CC(=O)N1CCN(C=O)CC1)=N\NC(=O)c1ccc([N+](=O)[O-])cc1	12.5	-2.0	0.8	-14.9	4.1	-2.7	·
COc1cccc(NC(=O)C(NCC(C)(C)CN(C)C)c2ccccc2)c1 (stereo not drawn)	4.4	67.2	2.7	2.4	-10.6	3.2	·

Assay outcomes: PubChem BioAssay, several laboratories
